Results collected from several papers.
Target: Casein kinase I isoform gamma-1 (CSNK1G1, Homo sapiens, UniProt Q9HCP0)

With C[C@@H]1CN(c2cc(-c3nn(C)c4ccc(OC5(C)CC5)cc34)ncn2)C[C@H](C)O1 the remaining binding was 89% (cell-free assay, competition with immobilised ligand; 1 µM).
O=C(c1ccc(Nc2nccc(-c3cc4ccccc4s3)n2)cc1)N1CCC(N2CCCC2)CC1 gave a remaining binding of 88% (binding, competition with immobilised ligand; 1 µM).
With c1cncc(-c2cccc(Nc3nccc(NC4CCCCC4)n3)c2)c1 the remaining binding was 89% (binding, competition with immobilised ligand; 10 µM).
COc1cnc(Nc2cccc(S(N)(=O)=O)c2)nc1N1CCN(c2ccccc2)CC1 has a remaining binding of 100% (binding, competition with immobilised ligand; 1 µM).
For CCN1CCN(Cc2ccc(C(=O)Nc3ccc(C)c(Oc4ccc5c(c4)CC(=O)N5)c3)cc2C(F)(F)F)CC1, the remaining binding was 100% (binding, competition with immobilised ligand; 1 µM).
With CNC(=O)[C@@H]1CC[C@@H](n2c(-c3ccc4cnccc4c3)nc3ccc(C(=O)NCc4cccc(C(N)=O)c4)cc32)C1 the remaining binding was 100% (binding, competition with immobilised ligand; 1 µM).
N[C@@H]1CCN(c2nccc(-c3cnn4ncccc34)n2)C1 has a remaining binding of 100% (binding; 1 µM).
CO[C@@H](C)c1c(Nc2ccc([C@H](N(C)C(=O)C3CCS(=O)(=O)CC3)C(F)(F)F)cc2)cnc2cc(Cl)nn12 has a remaining binding of 100% (cell-free assay, competition with immobilised ligand; 1 µM).
CN(C)c1ncc(F)c(-c2cnn3ncccc23)n1 gave a remaining binding of 74% (binding; 1 µM).
CN(C)c1ncnc(-c2ccc3nc(Nc4cc(CN5CCN(C(=O)CC(F)(F)F)CC5)ccn4)[nH]c3c2)c1Cl gave a remaining binding of 76% (cell-free assay, competition with immobilised ligand; 1 µM).
With CN(C)c1nccc(-c2cnn3ncccc23)n1 the remaining binding was 100% (binding; 1 µM).
Nc1ncc2c(n1)-c1c([nH]c3ccc(C#CC4CC4)cc13)CCCC2 has a remaining binding of 79% (binding, competition with immobilised ligand; 1 µM).
With CN(c1nccc(-c2cnn3ncccc23)n1)C1CC1 the remaining binding was 100% (binding; 1 µM).
CCCCN(CCCC)C(=O)CN1C[C@H](c2cc(OC)c3c(c2)OCO3)[C@@H](C(=O)O)[C@@H]1CC(C)(C)CCC gave a remaining binding of 100% (cell-free assay, competition with immobilised ligand; 1 µM).
For C[C@@H]1CCN(c2nccc(-c3cnn4ncccc34)n2)C1, the remaining binding was 87% (binding; 1 µM).
CC(=O)c1c(NS(C)(=O)=O)c2cc(-c3ccc(Cl)cc3)c(-c3ccc(Cl)cc3Cl)nc2n(C)c1=O has a remaining binding of 92% (cell-free assay, competition with immobilised ligand; 1 µM).
With O=C(NCC1CCOCC1)c1n[nH]cc1NC(=O)c1c(F)cccc1F the remaining binding was 78% (binding, competition with immobilised ligand; 1 µM).
The remaining binding of NS(=O)(=O)c1cc(NC(=O)Cc2ccccc2)ccc1Oc1cccc(Cl)c1 is reported as 89% (cell-free assay, competition with immobilised ligand; 1 µM).
O=C(NCCCN1CCOCC1)c1ccc(Nc2ncc(Cl)c(-c3ccc(Cl)s3)n2)cc1 has a remaining binding of 88% (binding, competition with immobilised ligand; 1 µM).
